Assay results from ChEMBL document CHEMBL3243954 (J Med Chem, 1979).

Key:
Mus musculus [1] = assay: Antimetrazol activity in iv dosed mouse assessed as inhibition of metrazol-induced tonic-extensor seizures administered 30 mins prior to metrazol challenge; assay type: functional; conditions: Mus musculus, iv; read-out: ED50
Procedure, shortened: (§1)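 Mice dosed iv with the ester in aqueous solution containing under 10% chremofor. Metrazol 125 mg/kg sc was given 30 or 60 min after the ester. ED50 is the dose preventing tonic-extensor seizures in 50% of mice, derived by probit analysis.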

Mus musculus [2] = assay: Antimetrazol activity in iv dosed mouse assessed as inhibition of metrazol-induced tonic-extensor seizures administered 60 mins prior to metrazol challenge; assay type: functional; conditions: Mus musculus, iv; read-out: ED50; procedure, shortened: as §1
Mus musculus [3] = assay: Muscle relaxant activity in iv dosed mouse after 30 mins by rotarod test; assay type: ADME, organism-based; conditions: in vivo, 0.5 h
Mus musculus [4] = assay: Muscle relaxant activity in iv dosed mouse after 60 mins by rotarod test; assay type: ADME, organism-based; conditions: in vivo, 1 h
Mus musculus [5] = species on record: Mus musculus; assay: Ratio of ED50 for muscle relaxant activity in mouse to ED50 for antimetrazol activity in mouse measured after 30 mins
[6] = Drug metabolism in mouse liver microsomes assessed as rate of esterase-mediated compound hydrolysis measured per mg of protein by pH stat based titrimetric analysis; assay type: ADME
Mus musculus [7] = species on record: Mus musculus; assay: Ratio of ED50 for muscle relaxant activity in mouse to ED50 for antimetrazol activity in mouse measured after 60 mins
esterase = assay: Drug metabolism in mouse liver microsomes assessed as rate of esterase-mediated compound hydrolysis by pH stat based titrimetric analysis; assay type: ADME; conditions: liver microsomes
Brain [8] = assay: Drug uptake albino mouse brain at 10 mg equivalent of oxazepam/kg, iv after 1 min measured per gm of tissue by thin-layer chromatography; assay type: ADME, organism-based; conditions: in vivo
Brain [9] = assay: Drug uptake albino mouse brain at 10 mg equivalent of oxazepam/kg, iv after 3 mins measured per gm of tissue by thin-layer chromatography; assay type: ADME, organism-based; conditions: in vivo, 0.05 h
Brain [10] = assay: Drug uptake albino mouse brain at 10 mg equivalent of oxazepam/kg, iv after 5 mins measured per gm of tissue by thin-layer chromatography; assay type: ADME, organism-based; conditions: in vivo
Brain [11] = assay: Drug uptake albino mouse brain at 10 mg equivalent of oxazepam/kg, iv after 10 mins measured per gm of tissue by thin-layer chromatography; assay type: ADME, organism-based; conditions: in vivo
Brain [12] = assay: Drug uptake albino mouse brain at 10 mg equivalent of oxazepam/kg, iv after 20 mins measured per gm of tissue by thin-layer chromatography; assay type: ADME, organism-based; conditions: in vivo
Brain [13] = assay: Drug uptake albino mouse brain at 10 mg equivalent of oxazepam/kg, iv after 30 mins measured per gm of tissue by thin-layer chromatography; assay type: ADME, organism-based; conditions: in vivo, 0.5 h
Brain [14] = assay: Drug uptake albino mouse brain at 10 mg equivalent of oxazepam/kg, iv after 60 mins measured per gm of tissue by thin-layer chromatography; assay type: ADME, organism-based; conditions: in vivo, 1 h
Brain [15] = assay: Drug uptake albino mouse brain at 10 mg equivalent of oxazepam/kg, iv after 120 mins measured per gm of tissue by thin-layer chromatography; assay type: ADME, organism-based; conditions: in vivo, 2 h
Brain [16] = assay: Drug uptake albino mouse brain at 10 mg equivalent of oxazepam/kg, iv after 240 mins measured per gm of tissue by thin-layer chromatography; assay type: ADME, organism-based; conditions: in vivo, 4 h
[17] = Retardation factor, Rm of the compound by thin-layer chromatography; assay type: physicochemical
Brain [18] = assay: Drug uptake albino mouse brain at 10 mg equivalent of oxazepam/kg, iv after 12 mins measured per gm of tissue by thin-layer chromatography; assay type: ADME, organism-based; conditions: in vivo, 0.2 h
Brain [19] = assay: Drug uptake albino mouse brain at 10 mg equivalent of oxazepam/kg, iv after 6 mins measured per gm of tissue by thin-layer chromatography; assay type: ADME, organism-based; conditions: in vivo, 0.1 h
Brain [20] = assay: Drug uptake albino mouse brain at 10 mg equivalent of oxazepam/kg, iv after 40 mins measured per gm of tissue by thin-layer chromatography; assay type: ADME, organism-based; conditions: in vivo

Compound | ED50 (Mus musculus [1]) [mg/kg] | ED50 (Mus musculus [2]) [mg/kg] | ED50 (Mus musculus [3]) [mg/kg] | ED50 (Mus musculus [4]) [mg/kg] | Ratio ED50 (Mus musculus [5]) | Vmax [6] [nmol/min] | Ratio ED50 (Mus musculus [7]) | other results
CCC(CC)C(=O)OC1N=C(c2ccccc2)c2cc(Cl)ccc2NC1=O (stereo not drawn) | 0.28 | 0.33 | 2.8 | 3.42 | 10 | 1.4 | 10.4 | –
CC(=O)OC1N=C(c2ccccc2)c2cc(Cl)ccc2NC1=O (stereo not drawn) | 0.38 | 0.33 | 0.97 | 1.2 | 2.6 | 323 | 3.6 | –
CCC(=O)OC1N=C(c2ccccc2)c2cc(Cl)ccc2NC1=O (stereo not drawn) | 0.13 | 0.32 | 4.45 | 4.4 | 34.2 | 139 | 13.8 | –
CCCC(=O)OC1N=C(c2ccccc2)c2cc(Cl)ccc2NC1=O (stereo not drawn) | 0.29 | 0.32 | 2.64 | 3.28 | 9.1 | 88 | 10.3 | –
CC(C)C(=O)OC1N=C(c2ccccc2)c2cc(Cl)ccc2NC1=O (stereo not drawn) | 0.51 | 0.33 | 2.45 | 2.67 | 4.8 | 131 | 8.1 | –
COC(=O)CCC(=O)OC1N=C(c2ccccc2)c2cc(Cl)ccc2NC1=O (stereo not drawn) | – | – | – | – | – | 125 | – | –
O=C(CCCc1ccccc1)OC1N=C(c2ccccc2)c2cc(Cl)ccc2NC1=O (stereo not drawn) | – | – | – | – | – | 1.5 | – | Km (esterase): 9.5 µM
O=C(CCc1ccccc1)OC1N=C(c2ccccc2)c2cc(Cl)ccc2NC1=O (stereo not drawn) | 0.44 | 0.31 | 2.57 | 3.56 | 5.8 | 7.9 | 11.5 | Km (esterase): 9.7 µM
CC(=O)OC1N=C(c2ccccc2)c2cc(Cl)ccc2N[14C]1=O (stereo not drawn) | – | – | – | – | – | – | – | Drug uptake (Brain [8]): 29.9 nmol; Drug uptake (Brain [9]): 39.4 nmol; Drug uptake (Brain [10]): 47.5 nmol; Drug uptake (Brain [11]): 59.5 nmol; Drug uptake (Brain [12]): 49.2 nmol; Drug uptake (Brain [13]): 40.3 nmol; Drug uptake (Brain [14]): 46.6 nmol; Drug uptake (Brain [15]): 33 nmol; Drug uptake (Brain [16]): 11 nmol; Rm [17]: -0.15
CCC(=O)OC1N=C(c2ccccc2)c2cc(Cl)ccc2N[14C]1=O (stereo not drawn) | – | – | – | – | – | – | – | Drug uptake (Brain [18]): 30.8 nmol; Drug uptake (Brain [8]): 12.6 nmol; Drug uptake (Brain [9]): 17.5 nmol; Drug uptake (Brain [19]): 24.2 nmol; Drug uptake (Brain [12]): 41.7 nmol; Drug uptake (Brain [20]): 33 nmol; Rm [17]: -0.03
